The record followed here is ChEMBL document CHEMBL2203005 (Bioorg Med Chem, 2012).

In test [1] the target is NAD(P)H dehydrogenase [quinone] 1 (Mus musculus) (UniProt Q64669). The test can be described thus: Induction of quinone reductase-1 activity in mouse Hepa-1c1c7 cells after 48 hrs by MTT assay. The test is classed as cell-based. The method in brief:
(§1)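 Hepa 1c1c7 murine hepatoma cells exposed to compound (max 50 μM) for 48 h in 96-well format, then permeabilized with digitonin. QR1 activity read as NADPH-dependent menadiol-mediated MTT reduction to formazan, absorbance 595 nm; crystal violet total-protein assay in parallel. CD = concentration doubling activity, determined only where induction ratio > 2. Three independent experiments in duplicate; 4′-bromoflavone positive control.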

For test [2] the target is unchanged. Description: Induction of quinone reductase-1 activity in mouse BPrc1 cells after 48 hrs by MTT assay. The test is classed as cell-based. Background: Formazan colour is commonly taken as a measure of viable cells.
Test [3] has as its target T1, Aromatase (Homo sapiens, UniProt P11511).
T1 sequence (P11511 whole entry): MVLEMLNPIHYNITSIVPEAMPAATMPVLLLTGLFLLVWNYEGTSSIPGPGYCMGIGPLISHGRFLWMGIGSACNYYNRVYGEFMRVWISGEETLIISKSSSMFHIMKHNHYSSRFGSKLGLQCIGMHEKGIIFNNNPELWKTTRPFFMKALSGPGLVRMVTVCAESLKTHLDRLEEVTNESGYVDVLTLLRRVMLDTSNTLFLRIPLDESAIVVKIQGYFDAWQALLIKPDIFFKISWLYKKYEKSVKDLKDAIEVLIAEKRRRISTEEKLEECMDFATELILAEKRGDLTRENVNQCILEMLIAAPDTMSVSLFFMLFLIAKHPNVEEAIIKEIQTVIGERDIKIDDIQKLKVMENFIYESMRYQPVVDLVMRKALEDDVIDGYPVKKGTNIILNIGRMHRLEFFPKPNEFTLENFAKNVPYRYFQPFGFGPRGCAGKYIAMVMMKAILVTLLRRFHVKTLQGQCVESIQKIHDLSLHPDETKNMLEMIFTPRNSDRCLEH
To be noted: 0.5 h, read-out: INH.

Test [4] is described as follows: Inhibition of TNFalpha-induced NF-kappaB activity expressed in HEK293 cells by luciferase reporter gene assay. In kind it is cell-based. To be noted: Homo sapiens.
The target in test [5] is T2, Nitric oxide synthase, inducible (Mus musculus, UniProt P29477).
T2 sequence (P29477 whole entry): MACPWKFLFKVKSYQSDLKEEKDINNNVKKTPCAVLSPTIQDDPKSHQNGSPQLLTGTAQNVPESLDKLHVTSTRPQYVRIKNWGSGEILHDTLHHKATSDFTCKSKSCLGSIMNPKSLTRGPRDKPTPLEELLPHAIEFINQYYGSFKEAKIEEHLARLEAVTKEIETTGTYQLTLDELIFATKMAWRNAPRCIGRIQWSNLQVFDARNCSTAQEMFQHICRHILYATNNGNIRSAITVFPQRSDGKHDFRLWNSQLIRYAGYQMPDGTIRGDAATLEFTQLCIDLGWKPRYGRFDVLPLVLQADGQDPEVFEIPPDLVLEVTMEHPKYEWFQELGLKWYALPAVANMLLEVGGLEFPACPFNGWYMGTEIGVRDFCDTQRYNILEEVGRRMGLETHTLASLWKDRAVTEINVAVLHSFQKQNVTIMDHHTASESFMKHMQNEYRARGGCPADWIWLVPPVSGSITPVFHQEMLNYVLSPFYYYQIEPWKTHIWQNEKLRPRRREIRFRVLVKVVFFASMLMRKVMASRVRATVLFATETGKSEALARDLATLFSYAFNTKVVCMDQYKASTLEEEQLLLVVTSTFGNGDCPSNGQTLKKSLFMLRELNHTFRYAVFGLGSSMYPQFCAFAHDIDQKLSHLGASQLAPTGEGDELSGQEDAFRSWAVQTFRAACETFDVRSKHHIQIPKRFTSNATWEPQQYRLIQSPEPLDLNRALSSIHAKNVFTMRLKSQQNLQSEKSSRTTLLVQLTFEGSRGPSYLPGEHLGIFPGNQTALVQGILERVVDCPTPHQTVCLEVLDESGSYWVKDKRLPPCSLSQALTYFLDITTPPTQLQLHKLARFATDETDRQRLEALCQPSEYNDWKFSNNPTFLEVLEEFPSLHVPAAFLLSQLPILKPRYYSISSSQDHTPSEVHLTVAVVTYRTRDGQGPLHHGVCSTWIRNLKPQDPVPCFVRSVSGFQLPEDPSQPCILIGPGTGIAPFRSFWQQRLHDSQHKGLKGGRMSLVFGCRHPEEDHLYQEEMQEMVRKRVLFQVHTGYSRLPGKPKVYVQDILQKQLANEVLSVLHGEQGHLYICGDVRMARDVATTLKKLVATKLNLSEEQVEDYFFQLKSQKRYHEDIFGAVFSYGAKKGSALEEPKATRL
Description: Inhibition of LPS-induced iNOS activity in mouse RAW 264.7 cells assessed as inhibition of NO production pretreated with compound for 30 mins before LPS challenge after 24 hrs by Griess reagent method. The test is classed as cell-based. Background: Nitrite, measured by Griess reagent, commonly stands in for NO production.

Test [6] deals with NAD(P)H dehydrogenase [quinone] 1 (Mus musculus) (UniProt Q64669). The test can be described thus: Induction of quinone reductase-1 activity in mouse Hepa-1c1c7 cells assessed as induction ratio after 48 hrs by MTT assay relative to control. In kind it is cell-based. The method in brief:
as §1

The test system of a further test is HEK293. Description: Inhibition of TNFalpha-induced NF-kappaB activity expressed in HEK293 cells at 50 uM by luciferase reporter gene assay. To be noted: Homo sapiens. The test is classed as cell-based. On the technique in general: Reporter assays use an easily measured gene product as a stand-in for the process of interest.
The target of test [7] is T1, Aromatase.
The target in test [8] is T3, Nitric oxide synthase, inducible (Mus musculus) (UniProt P29477).
T3 sequence (whole entry): T2 sequence (P29477 whole entry)
The test can be described thus: Inhibition of LPS-induced iNOS activity in mouse RAW 264.7 cells assessed as inhibition of NO production at 50 uM pretreated with compound for 30 mins before LPS challenge after 24 hrs by Griess reagent method. In kind it is cell-based.

Test [9] has as its target NAD(P)H dehydrogenase [quinone] 1 (Mus musculus) (UniProt Q64669). Description: Induction of quinone reductase-1 activity in mouse TAOc1BPrc1 cells after 48 hrs by MTT assay. The test is classed as cell-based.

Molecules are shown by their SMILES. Bounds are passed on as bounds.

Sequence of NAD(P)H dehydrogenase [quinone] 1 (Mus musculus) (Q64669 whole entry): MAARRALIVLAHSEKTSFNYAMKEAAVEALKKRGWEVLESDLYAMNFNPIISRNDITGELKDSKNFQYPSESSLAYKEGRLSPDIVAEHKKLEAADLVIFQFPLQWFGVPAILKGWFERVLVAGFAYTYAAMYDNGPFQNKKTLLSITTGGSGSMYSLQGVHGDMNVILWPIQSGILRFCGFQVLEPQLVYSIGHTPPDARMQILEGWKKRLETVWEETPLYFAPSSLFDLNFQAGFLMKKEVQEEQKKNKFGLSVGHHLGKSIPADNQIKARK

On to `CCCCc1ccc(-c2nc(-c3cccc(OC)c3)cs2)cc1`, for which the CD in test [1] and in test [2] was > 50 µM throughout.
For `COc1cccc(-c2csc(-c3cccc(Cl)c3C)n2)c1`, the CD in test [1] and in [2] was > 50 µM throughout.
Consider `FC(F)(F)c1ccccc1-c1nc(-c2ccccc2)cs1`, for which the CD in test [1] and in test [2] was > 50 µM each time.
Regarding `COc1cccc(-c2csc(-c3cccc(OC)c3F)n2)c1`, the CD in test [1] and in test [2] was > 50 µM each time.
For `Fc1ccccc1-c1nsc(-c2ccccc2)n1`, in test [2], the CD is > 50 µM.
Regarding `COc1cccc(-c2nsc(-c3cccc(OC)c3)n2)c1`, the CD in test [2] is > 50 µM.
Still for that read-out and setting: to `Cc1ccc(-c2nc(-c3ccccc3)cs2)c(Br)c1` belongs > 50 µM; to `COc1cccc(-c2csc(-c3cccc(F)c3F)n2)c1`, > 50 µM; to `COc1cccc(-c2noc(-c3cccc(OC)c3)n2)c1`, > 50 µM.
As to `c1ccc(-c2nsc(-c3ccccc3)n2)cc1`, on Aromatase [3], the inhibition at 50 µM was found to be 60.2%. The IC50 – broadly, the midpoint of a concentration-inhibition curve – was 47.7 µM in test [4] and > 50 µM in [5]. Besides, the CD in [2] was > 50 µM.
As to `COc1cccc(-c2csc(-c3cccc(Cl)c3Cl)n2)c1`, the CD in test [1] and in test [2] was > 50 µM in each case.
Take `COc1cccc(-c2csc(-c3cccc(Br)c3)n2)c1`: the CD in [1] and in test [2] was > 50 µM in each case.
On to `Brc1cccc(-c2nc(-c3ccccc3)cs2)c1`, for which the CD in [2] was > 50 µM.
In the case of `Cc1ccc(Br)cc1-c1nsc(-c2ccc(Br)cc2C)n1`, the CD in test [1] is > 50 µM. In addition, the Ratio in [6] was found to be 2.3.
For `Fc1ccccc1-c1nsc(-c2ccccc2F)n1`, on Aromatase [3], the inhibition at 50 µM was determined as 53.2%. Also, the inhibition worked out at 40.7% in the test with HEK293 and 12.9% in test [8]. The IC50 (against Aromatase [7]; in [4]; in test [5]) was > 50 µM in each case.
With `COc1cccc(-c2csc(-c3cccc(OC)c3)n2)c1`, the IC50 is > 50 µM against Aromatase [7], 20.3 µM in test [4] and > 50 µM in test [5].
For the molecule `Cc1c(Cl)cccc1-c1nsc(-c2cccc(Cl)c2C)n1`, in [1], the CD is > 50 µM.
`Fc1ccccc1-c1nc(-c2ccccc2)ns1` returned a CD in test [9] of 0.1 µM.
In test [1], `Cc1ccc(Cl)cc1-c1nsc(-c2ccc(Cl)cc2C)n1` returned a CD of 0.44 µM. Also, the Ratio in test [6] was 4.9.
Take `Clc1cccc(Cl)c1-c1nc(-c2ccccc2)cs1`: the CD in test [2] was > 50 µM.
On the same count and under the same terms, to `Cc1c(Cl)cccc1-c1nc(-c2ccccc2)cs1` belongs > 50 µM.
Regarding `COc1cccc(-c2nc(-c3ccccc3)cs2)c1`, the inhibition at 50 µM at Aromatase [3] was 35.5%. The IC50 is > 50 µM against Aromatase [7], 2.7 µM in test [4] and > 50 µM in [5]. The CD in test [2] was > 50 µM.
Consider `COc1cccc(-c2csc(-c3ccccc3)n2)c1`, for which the inhibition at 50 µM on Aromatase [3] worked out at 27.1%. Moreover, the inhibition with HEK293 is 64%; in test [8], 62%. Moreover, the IC50 against Aromatase [7] is > 50 µM; in test [4], 31.6 µM; in test [5], 45.3 µM.
For `COc1cccc(-c2csc(-c3cc(OC)ccc3F)n2)c1`, the CD in [1] and in test [2] was > 50 µM throughout.
For the molecule `COc1cccc(-c2csc(-c3ccc(C)cc3Br)n2)c1`, the CD in test [2] is > 50 µM.
As for `CCCCc1ccc(-c2nc(-c3ccccc3)cs2)cc1`, the CD in test [1] and in test [2] was > 50 µM throughout.
